Screening results: PubChem BioAssay, Broad Institute
Compounds with a hit are over-represented: about 1.7% of the library has one in this group of screens.
PGC1a acetyl inh – PGC1a acetylation modulation, inhibitor mode; U2OS PGC1a acetylation, AlphaScreen anti-acetyl-lysine; with virally co-expressed GCN5 acetyltransferase; inhibition, % at 15.6 µM; 350,000 compounds, 0.17% hits; AID 651687;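 active = every replicate shows inhibition of at least 40%; inconclusive = mean inhibition at least 40% but some replicate below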;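 also: 0% = neutral control wells and 100% = positive control wells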
F508del corr – correctors of CFTR F508del function in bronchial epithelial cells | activity (quench increase), % at 7.58 µM | AID 720511 | 350,000 compounds, 0.36% hits | CFBE cells, YFP halide quenching; stimulated with forskolin plus potentiator P3; % fluorescence drop versus neutral controls;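 active = mean added fluorescence quench of at least 8% versus neutral control, with both replicates also reaching 8%; inconclusive = only one of the mean or replicate conditions met; inactive = mean below 8% and not both replicates reaching 8%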;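 also: cells transiently co-express mutant CFTR-F508del with the halide-sensitive YFP; corrector assay measuring rescue of mutant channel to the surface after 24 h compound exposure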
miR-122 sensor – blocks miR-122 activity in Huh7 sensor cells. AID 602342. Huh7 miR-122 Renilla luciferase sensor, 48 h; neutral wells = 0, positive control = 100. activation (reporter increase), % at 12.5 µM. 340,000 compounds, 0.3% hits;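 active = mean replicate activation score at least 90 and every replicate individually at or above 90; inconclusive = only one of the two criteria met; inactive = neither criterion met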;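 also: higher luciferase means less miR-122 activity so hits act as miR-122 inhibitors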
CAL PDZ FP-1 – blocks peptide binding to the human CAL PDZ domain. inhibition, % at 24.9 µM. purified CAL PDZ, TMR-peptide fluorescence polarization, 1 h. Q9HD26. 300,000 compounds, 0.92% hits;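 active = mean inhibition of at least 30% with at least half of replicates also reaching 30%; inconclusive = no clear call, values can overlap the other calls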;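 also: 0% = DMSO neutral control and 100% = excess unlabeled competitor peptide PRC23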
ARNT TACC3 PPI – ARNT/TACC3 interaction disruption. 390,000 compounds, 0.66% hits. AID 623870. inhibition, % at 9.99 µM. AlphaScreen His-ARNT PAS-B/GST-TACC3 binding, luminescence; TACC3 fragment carries E629A point mutation. Q9Y6A5;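 active = mean inhibition of replicates at least 50% and at least half of replicates each reaching 50%; inconclusive = half or more replicates reach 50% but mean below 50%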;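 also: 0% = complete ARNT plus TACC3 wells and 100% = ARNT alone without TACC3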
CAL PDZ FP-2 – blocks peptide binding to human CAL PDZ domain. purified CAL PDZ, TMR-peptide fluorescence polarization, 1 h. 330,000 compounds, 0.02% hits. inhibition, % at 20 µM. Q9HD26;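 active = highest replicate inhibition of at least 40%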;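 also: plate controls were DMSO neutral control wells for no effect and unlabeled competitor peptide control wells for full effect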
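System: purified tagged CAL PDZ domain construct (CerCALP). Schedule: 1 h incubation at room temperature before polarization reading. Medium: 25 mM sodium phosphate pH 7.4, 150 mM NaCl, TCEP, IgG, Thesit. Read-out: percent inhibition from loss of millipolarization. Measured by: FP readout, S and P plane fluorescence. Probe or stimulus: fluorescent TMR peptide probe.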
Numbers without * were called inactive; [ ] = another dose, or the depositor's remark.

What do the screens show for `CCOc1ccc(OCCC(=O)NNC(=O)c2nn(C)c(=O)c3ccccc23)cc1`?
PGC1a acetyl inh: 10; F508del corr: 1; CAL PDZ FP-1: 3; ARNT TACC3 PPI: -6; CAL PDZ FP-2: -2

How did COc1ccccc1N(CC(=O)N/N=C/c1c(O)ccc2ccccc12)S(C)(=O)=O do in these assays?
CAL PDZ FP-1: -2; ARNT TACC3 PPI: 83*; CAL PDZ FP-2: -2

Results for O=C(Nc1ccc(Cl)cn1)c1cccc2ccccc12 ?
PGC1a acetyl inh: 7; F508del corr: 13*; miR-122 sensor: 19; ARNT TACC3 PPI: -1; CAL PDZ FP-2: -1

How did COc1cccc(C(=O)c2c[nH]c(C(=O)NCCCN3CCOCC3)c2)c1 do in these assays?
PGC1a acetyl inh: -1; F508del corr: 15*; ARNT TACC3 PPI: 6; CAL PDZ FP-2: -1

What do the screens show for `O=C(COC(=O)Cn1cnc2ccccc21)Nc1cc2c(cc1Cl)C(=O)c1ccccc1C2=O`?
F508del corr: 3; miR-122 sensor: -1; CAL PDZ FP-1: 80*; ARNT TACC3 PPI: -7; CAL PDZ FP-2: 1

Results for CCOC(=O)Cc1nnc(NC(=O)c2ccccc2OCC)s1 ?
PGC1a acetyl inh: -7; miR-122 sensor: -5; CAL PDZ FP-1: 0; ARNT TACC3 PPI: -8; CAL PDZ FP-2: 0

What do the screens show for `C[C@@H]1CN([C@H](C)CO)C(=O)Cc2cc(NS(=O)(=O)c3ccc(Cl)cc3)ccc2O[C@H]1CN(C)C(=O)Nc1ccc2c(c1)OCO2`?
PGC1a acetyl inh: 1; F508del corr: -1; miR-122 sensor: -2[16.7 µM]

Results for CC1Cc2ccccc2N1S(=O)(=O)c1cccc(C(=O)Nc2cccnc2)c1 (stereo not given) ?
PGC1a acetyl inh: -4; F508del corr: 0; miR-122 sensor: 36; CAL PDZ FP-1: 34*; ARNT TACC3 PPI: -2

How did CNC(=O)c1c(C)nc(SCC(=O)NCc2ccc(OC)cc2)c(C#N)c1-c1ccco1 do in these assays?
PGC1a acetyl inh: -5; miR-122 sensor: -7; CAL PDZ FP-1: 55*; ARNT TACC3 PPI: 1; CAL PDZ FP-2: 0

Results for Cc1cc(Br)c(NC(=O)C(C)Sc2nnnn2C)c(Br)c1 (stereo not given) ?
F508del corr: 12*; CAL PDZ FP-1: 3; ARNT TACC3 PPI: 1; CAL PDZ FP-2: -1

How did Cn1cnc(S(=O)(=O)N2C[C@H](O)COC[C@@H]3O[C@H](CC(=O)NCc4cc(F)cc(F)c4)CC[C@H]32)c1 do in these assays?
PGC1a acetyl inh: 0; F508del corr: -3; miR-122 sensor: -1[16.7 µM]; ARNT TACC3 PPI: -5

How did CC(=O)c1c(C)[nH]c(C(=O)Nc2ccc(C)c(S(=O)(=O)Nc3ccc(C)cc3C)c2)c1C do in these assays?
PGC1a acetyl inh: -9; F508del corr: 1; miR-122 sensor: 166*; CAL PDZ FP-1: -6; ARNT TACC3 PPI: -5; CAL PDZ FP-2: -3

How did CC(=O)Nc1sc(NC(=O)c2ccc(C)cc2)nc1-c1cccs1 do in these assays?
PGC1a acetyl inh: -14; miR-122 sensor: 7; CAL PDZ FP-1: 73*; ARNT TACC3 PPI: 4

How did Cc1onc(-c2c(F)cccc2Cl)c1C(=O)Nc1ccccc1N1CCOCC1 do in these assays?
F508del corr: 4; miR-122 sensor: -6; CAL PDZ FP-1: -3; ARNT TACC3 PPI: 4; CAL PDZ FP-2: -1

Results for O=C(CSc1nnc(-c2ccc(Cl)cc2Cl)n1C1CCCCC1)N1CCCC1 ?
PGC1a acetyl inh: 0; miR-122 sensor: 2; CAL PDZ FP-1: 53*; ARNT TACC3 PPI: -1; CAL PDZ FP-2: -1

How did O=C(Cn1ncc(Cl)c(Cl)c1=O)N1CCN(S(=O)(=O)c2ccc3ccccc3c2)CC1 do in these assays?
PGC1a acetyl inh: 77*; miR-122 sensor: 2; CAL PDZ FP-1: 6; ARNT TACC3 PPI: 3; CAL PDZ FP-2: 0

What do the screens show for `N#Cc1ccc(-c2ccc(C3[C@@H]4CN(C(=O)Nc5ccc(C(F)(F)F)cc5)C[C@H]3N4)cc2)cc1` (stereo not given in full)?
PGC1a acetyl inh: -5; F508del corr: 0

How did Cc1noc(C)c1NC(=O)N[C@@H]1CC[C@@H](CC(=O)Nc2ccc(-c3ccccc3)cc2)O[C@H]1CO do in these assays?
PGC1a acetyl inh: -5; F508del corr: -1; miR-122 sensor: 2[16.7 µM]; ARNT TACC3 PPI: -8

Results for OCCN(Cc1ccccc1)CC1CCCCC1 ?
PGC1a acetyl inh: 57*; CAL PDZ FP-1: 1; ARNT TACC3 PPI: -5; CAL PDZ FP-2: -1

Results for COc1ccccc1NC(=S)NNC(=O)c1ccc(Cl)cc1Cl ?
PGC1a acetyl inh: -5; miR-122 sensor: -10; CAL PDZ FP-1: 49*; ARNT TACC3 PPI: 0; CAL PDZ FP-2: -1

What do the screens show for `Cc1ccsc1C(=O)Nc1cc(Cl)ccc1-n1cncn1`?
PGC1a acetyl inh: 61*; F508del corr: -1; miR-122 sensor: 4; CAL PDZ FP-1: -5; ARNT TACC3 PPI: 4; CAL PDZ FP-2: -3

What do the screens show for `O=C1CCCC2=C1C(c1ccccn1)Nc1ccc(C(=O)c3ccccc3)cc1N2` (stereo not given)?
CAL PDZ FP-1: -1; ARNT TACC3 PPI: 46*; CAL PDZ FP-2: 0

Results for O=C(O)C1CCCN1c1nc(-c2ccc(Cl)c(Cl)c2)cc(C(F)(F)F)n1 (stereo not given) ?
F508del corr: -4; miR-122 sensor: -2; CAL PDZ FP-1: 91*; CAL PDZ FP-2: -2

What do the screens show for `Cc1cc(C(=O)Nc2cccc3c2O[C@H](CN(C)CC2CC2)[C@H](C)CN([C@H](C)CO)C3=O)n(C)n1`?
PGC1a acetyl inh: 7; F508del corr: 0; miR-122 sensor: 2[16.7 µM]; ARNT TACC3 PPI: -2

How did O=C(NCCCN1CCOCC1)c1ccc2c(c1)N(Cc1cccc(Cl)c1)C(=O)c1ccccc1S2=O (stereo not given) do in these assays?
PGC1a acetyl inh: -1; F508del corr: 0; miR-122 sensor: 3; CAL PDZ FP-1: 37*; ARNT TACC3 PPI: 4; CAL PDZ FP-2: -1

How did CC(=O)N/N=C/c1cc(C(C)C)cc(/C=N/NC(C)=O)c1O do in these assays?
F508del corr: -2; CAL PDZ FP-1: -3; ARNT TACC3 PPI: 72*; CAL PDZ FP-2: -2

Results for COc1ccc(S(=O)(=O)Nc2ccc3c(c2)COC3=O)cc1OC ?
miR-122 sensor: 150*; CAL PDZ FP-1: 0; ARNT TACC3 PPI: 1; CAL PDZ FP-2: -2

How did Cc1cc(NS(=O)(=O)c2ccc(NC(=S)NC(=O)c3cccc(S(=O)(=O)N(C)C)c3)cc2)no1 do in these assays?
PGC1a acetyl inh: 0; F508del corr: 0; miR-122 sensor: -1; CAL PDZ FP-1: 52*; ARNT TACC3 PPI: 3; CAL PDZ FP-2: -3

Results for COc1ccc(CCNC(=O)C(=O)c2c[nH]c3ccccc23)cc1OC ?
F508del corr: 1; CAL PDZ FP-1: 1; ARNT TACC3 PPI: -3; CAL PDZ FP-2: -1

How did O=C1c2cccc3c(O)ccc(c23)C(=O)N1Cc1ccco1 do in these assays?
PGC1a acetyl inh: -6; F508del corr: 27*; miR-122 sensor: -5; CAL PDZ FP-1: 0; ARNT TACC3 PPI: -1; CAL PDZ FP-2: 0
